From ChEMBL document CHEMBL1914304 (J Med Chem, 2011)
One block for each compound: values may come before it.

Experiments:
HEK293 = assay: Cytotoxicity against human HEK293 cells after 72 hrs by luminescence assay; type: cell-based; settings: hek293, 72 h
Raji = assay: Cytotoxicity against human Raji cells after 72 hrs by luminescence assay; type: cell-based
HepG2 = assay: Cytotoxicity against human HepG2 cells after 72 hrs by luminescence assay; type: cell-based; settings: hepg2, 72 h
BJ = assay: Cytotoxicity against human BJ cells after 72 hrs by luminescence assay; type: cell-based
[1] = Selectivity ratio of EC50 for human HepG2 cells to EC50 for Plasmodium falciparum
[2] = biological target: T1, Sodium channel protein type 5 subunit alpha (Homo sapiens, UniProt Q14524); assay: Inhibition of human cloned Nav1.5 channel expressed in chinese hamster CHO cells assessed as tonic inhibition after 5 mins by patch clamp assay; type: cell-based
[3] = biological target: T1, Sodium channel protein type 5 subunit alpha; assay: Inhibition of human cloned Nav1.5 channel expressed in chinese hamster CHO cells assessed as phasic inhibition after 5 mins by patch clamp assay; type: cell-based
[4] = biological target: Sulfonylurea receptor 2, Kir6.2 (Homo sapiens, UniProt O60706+Q14654); assay: Inhibition of human kir6.2/SUR2A ion channel coexpressed in human HEK293 cells after 5 mins by patch clamp assay; type: cell-based
Procedure, shortened: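 Human KCNJ11 (Kir6.2) and SUR2A were co-expressed in HEK293 cells to give the ATP-sensitive current IKATP. The assay was run at room temperature by automated parallel patch clamp, with dose-response at 0.2, 0.6, 1.6 and 5 µM. Exposure was 5 min per concentration, with each concentration in two cells (n ≥ 2).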

Plasma = assay: Metabolic stability in mouse plasma over 24 hrs; type: ADME, cell-free
[5] = Chemical stability in simulated gastric fluid at pH 2 over 24 hrs; type: physicochemical; settings: simulated gi fluid, pH 2, 24 h
[6] = Chemical stability in simulated gastric fluid at pH 5 over 24 hrs; type: physicochemical; settings: simulated gi fluid, pH 5, 24 h
[7] = Solubility of the compound in phosphate buffered saline by UV spectrophotometry; type: physicochemical
[8] = biological target: Voltage-gated inwardly rectifying potassium channel KCNH2 (Homo sapiens, UniProt Q12809); assay: Inhibition of human cloned ERG channel expressed in chinese hamster CHO cells after 5 mins by patch clamp assay; type: cell-based
Plasmodium falciparum [9] = assay: Antimalarial activity against erythrocytic stage of chloroquine-sensitive Plasmodium falciparum 3D7 after 72 hrs by spectrophotometry; type: functional, organism-based; settings: 3D7, 72 h
Plasmodium falciparum [10] = assay: Antimalarial activity against erythrocytic stage of chloroquine-resistant Plasmodium falciparum K1 after 72 hrs by spectrophotometry; type: functional, organism-based; settings: K1, 72 h
hERG = assay: Therapeutic index, ratio of IC50 for human ERG expressed in CHO cells to EC50 for chloroquine-resistant Plasmodium falciparum K1; type: cell-based; settings: hamster, CHO cells expressing human ERG; read-out: Ratio IC50/EC50

T1 sequence (Q14524 whole entry): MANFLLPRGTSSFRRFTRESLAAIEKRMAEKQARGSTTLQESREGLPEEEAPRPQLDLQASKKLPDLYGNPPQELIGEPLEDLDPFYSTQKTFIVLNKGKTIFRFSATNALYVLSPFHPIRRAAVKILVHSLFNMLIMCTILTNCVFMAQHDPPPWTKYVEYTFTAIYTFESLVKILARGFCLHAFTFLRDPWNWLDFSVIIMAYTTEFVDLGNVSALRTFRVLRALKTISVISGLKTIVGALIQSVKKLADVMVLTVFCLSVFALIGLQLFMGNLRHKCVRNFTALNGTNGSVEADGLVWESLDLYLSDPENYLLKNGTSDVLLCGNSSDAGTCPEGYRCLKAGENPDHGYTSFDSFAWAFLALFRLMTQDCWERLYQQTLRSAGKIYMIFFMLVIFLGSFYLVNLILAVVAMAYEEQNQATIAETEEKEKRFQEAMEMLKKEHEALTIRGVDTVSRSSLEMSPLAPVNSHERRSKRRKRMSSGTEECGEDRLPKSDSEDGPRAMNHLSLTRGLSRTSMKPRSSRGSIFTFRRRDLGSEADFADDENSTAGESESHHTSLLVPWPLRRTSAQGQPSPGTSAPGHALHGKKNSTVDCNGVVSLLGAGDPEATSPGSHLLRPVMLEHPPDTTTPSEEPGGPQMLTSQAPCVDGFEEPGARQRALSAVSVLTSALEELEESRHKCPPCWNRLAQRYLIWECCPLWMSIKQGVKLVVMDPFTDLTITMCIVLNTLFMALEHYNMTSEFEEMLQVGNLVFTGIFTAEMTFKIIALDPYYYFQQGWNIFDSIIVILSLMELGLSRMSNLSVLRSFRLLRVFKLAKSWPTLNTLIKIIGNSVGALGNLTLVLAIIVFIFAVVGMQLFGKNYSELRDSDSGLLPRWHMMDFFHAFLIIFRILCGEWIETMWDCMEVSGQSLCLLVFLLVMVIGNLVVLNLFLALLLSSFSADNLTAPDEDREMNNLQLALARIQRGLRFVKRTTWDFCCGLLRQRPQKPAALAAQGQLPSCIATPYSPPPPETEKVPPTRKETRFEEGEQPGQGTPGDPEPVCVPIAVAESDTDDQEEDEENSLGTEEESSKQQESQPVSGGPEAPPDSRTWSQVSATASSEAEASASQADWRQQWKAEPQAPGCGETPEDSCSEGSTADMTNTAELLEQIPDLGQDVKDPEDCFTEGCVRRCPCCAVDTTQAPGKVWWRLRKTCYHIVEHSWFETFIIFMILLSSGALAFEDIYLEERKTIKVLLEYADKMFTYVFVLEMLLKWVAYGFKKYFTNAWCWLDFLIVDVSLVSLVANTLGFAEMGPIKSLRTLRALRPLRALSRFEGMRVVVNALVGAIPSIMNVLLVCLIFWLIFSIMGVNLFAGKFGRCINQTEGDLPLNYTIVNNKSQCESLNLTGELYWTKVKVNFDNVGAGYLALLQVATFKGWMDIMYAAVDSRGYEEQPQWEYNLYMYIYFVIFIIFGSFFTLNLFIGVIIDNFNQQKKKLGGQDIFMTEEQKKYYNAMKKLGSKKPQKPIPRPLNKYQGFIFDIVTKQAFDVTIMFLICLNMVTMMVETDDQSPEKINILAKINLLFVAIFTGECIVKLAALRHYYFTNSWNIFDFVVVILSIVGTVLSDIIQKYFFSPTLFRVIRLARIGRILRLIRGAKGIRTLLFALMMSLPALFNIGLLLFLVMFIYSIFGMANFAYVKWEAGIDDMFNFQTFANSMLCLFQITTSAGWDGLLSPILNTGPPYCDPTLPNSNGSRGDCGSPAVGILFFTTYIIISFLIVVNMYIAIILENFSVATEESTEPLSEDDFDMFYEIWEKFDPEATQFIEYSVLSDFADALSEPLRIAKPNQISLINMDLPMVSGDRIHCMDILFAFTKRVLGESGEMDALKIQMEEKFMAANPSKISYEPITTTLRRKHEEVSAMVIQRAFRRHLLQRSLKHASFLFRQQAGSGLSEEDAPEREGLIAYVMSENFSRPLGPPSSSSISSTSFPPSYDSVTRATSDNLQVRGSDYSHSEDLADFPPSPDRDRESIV
Chain of Sulfonylurea receptor 2, Kir6.2 (Q14654 whole entry): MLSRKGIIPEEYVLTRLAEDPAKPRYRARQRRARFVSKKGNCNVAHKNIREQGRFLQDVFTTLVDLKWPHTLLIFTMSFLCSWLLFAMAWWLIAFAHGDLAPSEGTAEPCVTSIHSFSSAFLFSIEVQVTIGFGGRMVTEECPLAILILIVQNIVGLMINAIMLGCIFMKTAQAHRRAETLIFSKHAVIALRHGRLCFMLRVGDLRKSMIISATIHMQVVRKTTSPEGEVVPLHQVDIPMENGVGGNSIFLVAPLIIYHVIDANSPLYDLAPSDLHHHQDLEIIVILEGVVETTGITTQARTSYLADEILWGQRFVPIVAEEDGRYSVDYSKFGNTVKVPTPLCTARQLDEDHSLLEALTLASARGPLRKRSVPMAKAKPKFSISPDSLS
Chain of Sulfonylurea receptor 2, Kir6.2 (O60706 whole entry): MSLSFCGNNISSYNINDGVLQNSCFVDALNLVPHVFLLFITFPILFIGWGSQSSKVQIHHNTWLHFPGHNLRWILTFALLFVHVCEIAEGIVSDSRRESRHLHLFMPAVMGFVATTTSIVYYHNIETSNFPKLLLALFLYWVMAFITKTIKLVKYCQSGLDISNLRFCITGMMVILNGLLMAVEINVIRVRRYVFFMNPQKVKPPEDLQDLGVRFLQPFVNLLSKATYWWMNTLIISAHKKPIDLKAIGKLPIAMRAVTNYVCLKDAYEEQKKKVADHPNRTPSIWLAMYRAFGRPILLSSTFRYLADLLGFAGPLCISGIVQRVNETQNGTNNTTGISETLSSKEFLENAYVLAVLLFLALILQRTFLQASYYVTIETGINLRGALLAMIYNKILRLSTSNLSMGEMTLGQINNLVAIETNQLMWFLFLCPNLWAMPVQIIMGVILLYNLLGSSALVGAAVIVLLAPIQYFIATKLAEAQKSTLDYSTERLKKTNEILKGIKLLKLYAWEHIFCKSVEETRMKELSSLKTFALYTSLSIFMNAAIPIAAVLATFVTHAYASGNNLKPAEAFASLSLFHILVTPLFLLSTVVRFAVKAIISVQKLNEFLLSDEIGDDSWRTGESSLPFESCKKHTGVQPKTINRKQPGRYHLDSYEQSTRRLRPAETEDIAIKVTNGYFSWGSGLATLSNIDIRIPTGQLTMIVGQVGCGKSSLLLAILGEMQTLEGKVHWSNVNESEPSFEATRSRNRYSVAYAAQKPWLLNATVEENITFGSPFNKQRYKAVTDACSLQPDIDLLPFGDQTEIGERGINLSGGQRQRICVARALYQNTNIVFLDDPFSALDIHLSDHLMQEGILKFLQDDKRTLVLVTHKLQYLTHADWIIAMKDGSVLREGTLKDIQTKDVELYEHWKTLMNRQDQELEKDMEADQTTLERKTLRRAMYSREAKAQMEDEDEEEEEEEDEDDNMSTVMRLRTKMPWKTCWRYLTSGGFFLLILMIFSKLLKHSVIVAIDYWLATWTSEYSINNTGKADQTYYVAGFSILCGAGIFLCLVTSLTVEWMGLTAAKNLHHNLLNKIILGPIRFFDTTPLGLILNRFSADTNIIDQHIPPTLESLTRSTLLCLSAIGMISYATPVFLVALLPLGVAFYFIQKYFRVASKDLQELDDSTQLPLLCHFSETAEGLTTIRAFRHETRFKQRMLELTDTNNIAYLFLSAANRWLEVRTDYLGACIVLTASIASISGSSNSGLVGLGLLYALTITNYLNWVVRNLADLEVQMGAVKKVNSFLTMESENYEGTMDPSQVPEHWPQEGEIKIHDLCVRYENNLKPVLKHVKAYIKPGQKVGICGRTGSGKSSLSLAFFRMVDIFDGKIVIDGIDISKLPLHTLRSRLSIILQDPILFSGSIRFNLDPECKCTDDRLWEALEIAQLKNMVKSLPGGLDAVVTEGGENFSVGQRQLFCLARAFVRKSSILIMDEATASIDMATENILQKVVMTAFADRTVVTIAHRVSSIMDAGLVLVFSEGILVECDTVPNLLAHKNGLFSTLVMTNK
Chain of Voltage-gated inwardly rectifying potassium channel KCNH2 (Q12809 whole entry): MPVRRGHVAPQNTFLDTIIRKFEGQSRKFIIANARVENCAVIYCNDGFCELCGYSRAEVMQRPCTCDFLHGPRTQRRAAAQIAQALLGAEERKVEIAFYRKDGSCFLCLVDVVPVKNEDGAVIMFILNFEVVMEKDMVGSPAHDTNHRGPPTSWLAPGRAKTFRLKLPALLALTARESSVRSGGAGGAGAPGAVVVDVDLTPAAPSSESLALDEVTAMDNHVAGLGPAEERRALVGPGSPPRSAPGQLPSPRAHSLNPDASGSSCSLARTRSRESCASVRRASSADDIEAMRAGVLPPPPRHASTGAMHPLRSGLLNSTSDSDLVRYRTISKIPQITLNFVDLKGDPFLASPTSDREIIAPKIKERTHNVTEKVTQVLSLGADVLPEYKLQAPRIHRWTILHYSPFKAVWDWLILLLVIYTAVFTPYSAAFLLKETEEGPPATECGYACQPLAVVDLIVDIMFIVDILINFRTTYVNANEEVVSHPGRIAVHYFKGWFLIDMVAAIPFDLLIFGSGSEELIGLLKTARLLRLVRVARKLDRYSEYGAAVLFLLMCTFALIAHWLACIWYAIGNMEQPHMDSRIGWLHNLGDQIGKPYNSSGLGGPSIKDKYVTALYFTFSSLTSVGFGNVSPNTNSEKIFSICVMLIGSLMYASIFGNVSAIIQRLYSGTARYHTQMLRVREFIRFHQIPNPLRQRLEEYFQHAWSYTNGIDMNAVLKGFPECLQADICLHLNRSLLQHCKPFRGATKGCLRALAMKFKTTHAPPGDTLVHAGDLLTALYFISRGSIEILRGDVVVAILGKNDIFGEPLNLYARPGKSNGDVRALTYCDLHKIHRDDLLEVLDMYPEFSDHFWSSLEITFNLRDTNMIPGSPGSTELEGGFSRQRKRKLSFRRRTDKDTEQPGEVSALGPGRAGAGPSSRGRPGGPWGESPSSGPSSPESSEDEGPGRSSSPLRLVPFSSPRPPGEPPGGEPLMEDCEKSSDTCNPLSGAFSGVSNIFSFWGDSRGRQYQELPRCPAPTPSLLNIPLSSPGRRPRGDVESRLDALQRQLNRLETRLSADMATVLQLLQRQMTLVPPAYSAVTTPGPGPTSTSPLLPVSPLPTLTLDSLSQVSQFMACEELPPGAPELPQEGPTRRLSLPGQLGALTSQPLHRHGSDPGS

SMILES: CC(C)(C)NCC(O)COc1ccccc1C(=O)CCc1ccccc1.Cl (racemic)
Activity (HEK293): Non-toxic
Activity (Raji): Non-toxic
Activity (HepG2): Non-toxic
Activity (BJ): Non-toxic
selectivity ratio [1]: > 10

SMILES: Cl.O=C(CCc1ccccc1)c1ccccc1OCC1CO1 (racemic)
Activity (HEK293): Non-toxic
Activity (Raji): Non-toxic
Activity (HepG2): Non-toxic
Activity (BJ): Non-toxic
selectivity ratio [1]: > 10

SMILES: Cl.O=C(CCc1ccccc1)c1cc(F)ccc1OCC1CO1 (racemic)
Activity (HEK293): Non-toxic
Activity (Raji): Non-toxic
Activity (HepG2): Non-toxic
Activity (BJ): Non-toxic
selectivity ratio [1]: > 10

SMILES: Cl.O=C(CCc1ccc(F)cc1)c1ccccc1OCC1CO1 (racemic)
Activity (HEK293): Non-toxic
Activity (Raji): Non-toxic
Activity (HepG2): Non-toxic
Activity (BJ): Non-toxic
selectivity ratio [1]: > 10

SMILES: Cl.O=C(CCc1ccc(F)cc1)c1cc(F)ccc1OCC1CO1 (racemic)
Activity (HEK293): Non-toxic
Activity (Raji): Non-toxic
Activity (HepG2): Non-toxic
Activity (BJ): Non-toxic
selectivity ratio [1]: > 10

SMILES: Cl.O=C(CCc1ccccc1)c1ccccc1OCC(O)CNCc1ccccc1 (racemic)
Activity (HEK293): Non-toxic
Activity (Raji): Non-toxic
Activity (HepG2): Non-toxic
Activity (BJ): Non-toxic
selectivity ratio [1]: > 10

SMILES: Cl.O=C(CCc1ccccc1)c1ccccc1OCC(O)CN(Cc1ccccc1)c1ccccc1 (racemic)
Activity (HEK293): Non-toxic
Activity (Raji): Non-toxic
Activity (HepG2): Non-toxic
Activity (BJ): Non-toxic
selectivity ratio [1]: > 10

SMILES: Cc1cccc(N(CC(O)COc2ccccc2C(=O)CCc2ccccc2)c2ccccc2)c1.Cl (racemic)
Activity (HEK293): Non-toxic
Activity (Raji): Non-toxic
Activity (HepG2): Non-toxic
Activity (BJ): Non-toxic
selectivity ratio [1]: > 10

SMILES: CN(CCc1ccccc1)CC(O)COc1ccccc1C(=O)CCc1ccccc1.Cl (racemic)
Activity (HEK293): Non-toxic
Activity (Raji): Non-toxic
Activity (HepG2): Non-toxic
Activity (BJ): Non-toxic
selectivity ratio [1]: > 10

SMILES: CCN(CC)CC(O)COc1ccccc1C(=O)CCc1ccccc1.Cl (racemic)
Activity (HEK293): Non-toxic
Activity (Raji): Non-toxic
Activity (HepG2): Non-toxic
Activity (BJ): Non-toxic
selectivity ratio [1]: > 10

SMILES: CCCN(CCC)CC(O)COc1ccccc1C(=O)CCc1ccccc1.Cl (racemic)
Activity (HEK293): Non-toxic
Activity (Raji): Non-toxic
Activity (HepG2): Non-toxic
Activity (BJ): Non-toxic
selectivity ratio [1]: > 10

SMILES: CCCCN(CCCC)CC(O)COc1ccccc1C(=O)CCc1ccccc1.Cl (racemic)
Activity (HEK293): Non-toxic
Activity (Raji): Non-toxic
Activity (HepG2): Non-toxic
Activity (BJ): Non-toxic
selectivity ratio [1]: > 10

SMILES: CC(C)N(CC(O)COc1ccccc1C(=O)CCc1ccccc1)c1ccccc1.Cl (racemic)
Activity (HEK293): Non-toxic
Activity (Raji): Non-toxic
Activity (HepG2): Non-toxic
Activity (BJ): Non-toxic
selectivity ratio [1]: > 10

IC50 [4]: > 5 µM
Stability (Plasma): Stable
Stability [5]: Stable
Stability [6]: Stable
solubility [7]: 7.27 µM
SMILES: Cl.O=C(CCc1ccccc1)c1ccccc1OCC(O)CN1CCC(c2ccccc2)CC1 (racemic)
Activity (HEK293): Non-toxic
Activity (Raji): Non-toxic
Activity (HepG2): Non-toxic
Activity (BJ): Non-toxic
IC50 [2]: > 5 µM
IC50 [3]: > 5 µM

SMILES: Cc1ccc(N2CCN(CC(O)COc3ccccc3C(=O)CCc3ccccc3)CC2)cc1.Cl (racemic)
Activity (HEK293): Non-toxic
Activity (Raji): Non-toxic
Activity (HepG2): Non-toxic
Activity (BJ): Non-toxic
IC50 [8]: 4.31 µM
IC50 [2]: > 5 µM
IC50 [3]: > 5 µM
IC50 [4]: > 5 µM

SMILES: Cl.O=C(CCc1ccccc1)c1ccccc1OCC(O)CN1CCN(C(c2ccccc2)c2ccccc2)CC1 (racemic)
EC50 (Plasmodium falciparum [9]): 0.06 µM
EC50 (Plasmodium falciparum [10]): 0.1 µM
Activity (HEK293): Non-toxic
Activity (Raji): Non-toxic
Activity (HepG2): Non-toxic
Activity (BJ): Non-toxic
selectivity ratio [1]: > 10
IC50 [8]: 2.6 µM
selectivity ratio (hERG): 26
Stability (Plasma): Stable
Stability [5]: Stable
Stability [6]: Stable
solubility [7]: 0.2 µM

SMILES: Cl.O=C(CCc1ccc(F)cc1)c1ccccc1OCC(O)CN1CCN(C(c2ccccc2)c2ccccc2)CC1 (racemic)
EC50 (Plasmodium falciparum [9]): < 0.1 µM
EC50 (Plasmodium falciparum [10]): < 0.1 µM
Activity (HEK293): Non-toxic
Activity (Raji): Non-toxic
Activity (HepG2): Non-toxic
Activity (BJ): Non-toxic
selectivity ratio [1]: > 10

IC50 [4]: > 5 µM
Stability (Plasma): Stable
Stability [5]: Stable
Stability [6]: Stable
solubility [7]: 0.11 µM
SMILES: Cl.O=C(CCc1ccccc1)c1cc(F)ccc1OCC(O)CN1CCN(C(c2ccccc2)c2ccccc2)CC1 (racemic)
Activity (HEK293): Non-toxic
Activity (Raji): Non-toxic
Activity (HepG2): Non-toxic
Activity (BJ): Non-toxic
IC50 [2]: > 5 µM
IC50 [3]: > 5 µM
